Test results: ChEMBL document CHEMBL3526066, “In vitro metabolism of 17-(dimethylaminoethylamino)-17-demethoxygeldanamycin in human liver microsomes” (Drug Metab Dispos, 2011)

Tests used:
[1] = tested on: Liver microsome; experiment: Drug metabolism in human liver microsomes assessed as 17-(allylamino)-17-demethoxygeldanamycin hydroquinone formation after 1 hr relative to control by liquid chromatography-tandem mass spectrometry; format: ADME
Outline: (§1)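 Substrate (5 µM final) was incubated at 37°C with HLMs (1 mg/ml; boiled HLMs as negative control) in 0.1 M phosphate buffer with 3.3 mM MgCl2 and 1 mM β-NADPH, with or without 5 mM reduced GSH. Aliquots were taken at 1, 5, 10, 15, 30, 45, 60 and 120 min and quenched with ice-cold acetonitrile containing internal standard. Samples were analysed by LC-MS/MS, with values given as percent of the analyte/internal-standard peak area ratio at 1 min.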

[2] = tested on: Liver microsome; experiment: Drug level in boiled human liver microsomes treated with geldanamycin after 2 hrs; format: ADME; outline: as §1
[3] = tested on: Liver microsome; experiment: Drug metabolism in human liver microsomes assessed as stability after 45 mins relative to control by liquid chromatography-tandem mass spectrometry; format: ADME; conditions: 0.75 h; outline: as §1
[4] = Terminal half life in human; format: ADME, organism-based; conditions: in vivo, read-out: beta t1/2 (converted)
[5] = tested on: Liver microsome; experiment: Drug metabolism in human liver microsomes assessed as 17-aminogeldanamycin formation at 37 degC in presence of reduced GSH by liquid chromatography-tandem mass spectrometry; format: ADME; conditions: read-out: Km(app)
[6] = tested on: Liver microsome; experiment: Retention time in human liver microsomes treated with 10 uM […] after 2 hrs by liquid chromatography-tandem mass spectrometry; format: ADME
Outline: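 17-DMAG (10 µM initial) was incubated with HLMs (1 mg/ml) in 0.1 M phosphate buffer with 3.3 mM MgCl2 and 1 mM β-NADPH at 37°C for 2 h alongside negative controls, then quenched with ice-cold acetonitrile. Samples were run on a C18 column with a 0.1% formic acid/ammonium formate–acetonitrile gradient (10–90% B in 10 min) using MS full scan, MRM, EPI and MS3 scans.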

[7] = tested on: Liver microsome; experiment: Drug level in human liver microsomes treated with 1 uM 17-DMAG by liquid chromatography-tandem mass spectrometry in presence of 10 uM alpha-naphthoflavone CYP1A2 inhibitor; format: ADME
Outline: (§2)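 Pooled HLMs in 0.1 M phosphate buffer pH 7.4 with 1 mM β-NADPH, 3.3 mM MgCl2 and the selective inhibitor were preincubated 3 min at 37°C in a shaking water bath. 17-DMAG (1 µM final) was then added and incubated 20 min at 37°C, with parallel no-inhibitor controls. M1, M2, M3, M4 and M6 were quantified by LC-MS/MS MRM. Inhibition was taken as the ratio of metabolite formed with versus without inhibitor.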

[8] = tested on: Liver microsome; experiment: Drug level in human liver microsomes treated with 1 uM 17-DMAG by liquid chromatography-tandem mass spectrometry in presence of 1 uM tranylcypromine CYP2A6 inhibitor; format: ADME; outline: as §2
[9] = tested on: Liver microsome; experiment: Drug level in human liver microsomes treated with 1 uM 17-DMAG by liquid chromatography-tandem mass spectrometry in presence of 1 uM quercetin CYP2C8 inhibitor; format: ADME; outline: as §2
[10] = tested on: Liver microsome; experiment: Drug level in human liver microsomes treated with 1 uM 17-DMAGby liquid chromatography-tandem mass spectrometry in presence of 1 uM sulfaphenazole CYP2C9 inhibitor; format: ADME; outline: as §2
[11] = tested on: Liver microsome; experiment: Drug level in human liver microsomes treated with 1 uM 17-DMAG by liquid chromatography-tandem mass spectrometry in presence of 10 uM ticlopidine CYP2B6 inhibitor; format: ADME; outline: as §2
[12] = tested on: Liver microsome; experiment: Drug level in human liver microsomes treated with 1 uM 17-DMAG by liquid chromatography-tandem mass spectrometry in presence of 1 uM quinidine CYP2D6 inhibitor; format: ADME; outline: as §2
[13] = tested on: Liver microsome; experiment: Drug level in human liver microsomes treated with 1 uM 17-DMAG by liquid chromatography-tandem mass spectrometry in presence of 10 uM diethyldithiocarbamate CYP2E1 inhibitor; format: ADME; outline: as §2
[14] = target: Cytochrome P450 3A4 (Homo sapiens, UniProt P08684); experiment: Drug level assessed as human recombinant CYP3A4-mediated oxidative metabolism treated with 1 uM 17-DMAG after 30 mins by liquid chromatography-tandem mass spectrometry; format: ADME; conditions: recombinant enzyme, 0.5 h
Cytochrome P450 3A4, sequence (P08684 whole entry): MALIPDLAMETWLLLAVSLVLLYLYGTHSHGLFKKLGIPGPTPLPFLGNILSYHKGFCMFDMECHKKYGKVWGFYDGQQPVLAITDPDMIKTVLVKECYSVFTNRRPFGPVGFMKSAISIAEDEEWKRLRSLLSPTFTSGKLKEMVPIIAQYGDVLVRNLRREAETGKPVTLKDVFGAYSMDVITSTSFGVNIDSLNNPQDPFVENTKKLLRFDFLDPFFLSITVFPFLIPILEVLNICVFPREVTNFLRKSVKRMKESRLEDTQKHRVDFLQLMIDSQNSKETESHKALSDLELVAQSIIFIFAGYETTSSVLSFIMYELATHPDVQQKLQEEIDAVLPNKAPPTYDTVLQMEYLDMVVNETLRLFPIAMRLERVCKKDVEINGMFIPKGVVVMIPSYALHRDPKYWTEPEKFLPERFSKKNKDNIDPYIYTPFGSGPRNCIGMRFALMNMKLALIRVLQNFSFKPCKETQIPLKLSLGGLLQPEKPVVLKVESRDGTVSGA
Outline: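 Recombinant human P450 (E. coli-expressed, coexpressed with cytochrome b5), 20 pmol per 200 µl incubation with 0.2 mg reduced β-NADPH and 3.3 mM MgCl2 in 0.1 M phosphate buffer pH 7.4. Preincubated at 37°C in a shaking water bath, then 1 µM 17-DMAG added. E. coli control microsomes lacking P450 cDNA served as negative control. Metabolite (M1–M4, M6) formation rates were read by LC-MS/MS MRM and expressed as percent of the CYP3A4 rate.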

[15] = Drug metabolism in human liver microsomes assessed as stability after 2 hrs relative to control by liquid chromatography-tandem mass spectrometry; format: ADME; conditions: read-out: Stability
Outline: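 Pooled human liver microsomes (1 mg/ml) were incubated at 37°C with substrate (5 µM final), 1 mM β-NADPH and 3.3 mM MgCl2 in 0.1 M phosphate buffer, with or without 5 mM reduced GSH. Aliquots were taken from 1 to 120 min and quenched in ice-cold acetonitrile containing internal standard. LC-MS/MS peak-area ratios to internal standard were normalised to the 1-min sample.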

[16] = Drug metabolism in human liver microsomes assessed as stability during first 5 mins relative to control in presence of reduced GSH by liquid chromatography-tandem mass spectrometry; format: ADME; conditions: read-out: Stability; outline: as §1
[17] = Drug metabolism in human liver microsomes assessed as stability after 5 mins relative to control in presence of reduced GSH by liquid chromatography-tandem mass spectrometry; format: ADME; outline: as §1
[18] = Drug metabolism in human liver microsomes assessed as stability after 120 mins relative to control in presence of reduced GSH by liquid chromatography-tandem mass spectrometry; format: ADME; conditions: read-out: Stability; outline: as §1
[19] = tested on: Liver microsome; experiment: Drug metabolism in human liver microsomes assessed as (4E,6Z,8S,9S,10E,12S,13R,14S,16R)-19-(2-(dimethylamino)ethylamino)-8,13-dihydroxy-14-methoxy-4,10,12,16-tetramethyl-3,20,22-trioxo-2-azabicyclo[16.3.1]docosa-1(21),4,6,10,18-pentaen-9-yl carbamate formation at 1 uM 17-DMAG by liquid chromatography-tandem mass spectrometry in presence of 1 uM ketoconazole CYP3A inhibitor; format: ADME

Row | Compound | Retention_time [6] | Drug metabolism [7] | Drug metabolism [8] | Drug metabolism [9] | Drug metabolism [10] | Drug metabolism [11] | Drug metabolism [12] | Drug metabolism [13] | Drug metabolism [14] | also measured
1 | C=CCNc1c(O)cc2c(O)c1C[C@@H](C)C[C@H](OC)[C@H](O)[C@@H](C)/C=C(\C)[C@H](OC(N)=O)[C@@H](OC)/C=C\C=C(/C)C(=O)N2 [RETASPIMYCIN] | – | – | – | – | – | – | – | – | – | Drug metabolism [1]: metabolite_not_detected
2 | COc1c(O)cc2c(O)c1C[C@@H](C)C[C@H](OC)[C@H](O)[C@@H](C)/C=C(\C)[C@H](OC(N)=O)[C@@H](OC)/C=C\C=C(/C)C(=O)N2 | – | – | – | – | – | – | – | – | – | Drug metabolism [2]: metabolite_detected
3 | C=CCNC1=C2C[C@@H](C)C[C@H](OC)[C@H](O)[C@@H](C)/C=C(\C)[C@H](OC(N)=O)[C@@H](OC)/C=C\C=C(/C)C(=O)NC(=CC1=O)C2=O [TANESPIMYCIN] | – | – | – | – | – | – | – | – | – | Stability [3]: Unstable; half-life [4]: 4 h; Km [5]: 29.1 µM
4 | CO[C@H]1/C=C\C=C(/C)C(=O)NC2=CC(=O)C(NCCN(C)C)=C(C[C@@H](C)C[C@H](O)[C@H](O)[C@@H](C)/C=C(\C)[C@@H]1OC(N)=O)C2=O | 7.57 min | metabolite_detected | metabolite_detected | metabolite_detected | metabolite_detected | metabolite_detected | metabolite_detected | metabolite_detected | metabolite_detected | –
5 | CO[C@H]1/C=C\C=C(/C)C(=O)NC2=CC(=O)C(/N=C/CN(C)C)=C(C[C@@H](C)C[C@H](OC)[C@H](O)[C@@H](C)/C=C(\C)[C@@H]1OC(N)=O)C2=O | 8.4 min | – | – | – | – | – | – | – | – | –
6 | CO[C@H]1/C=C\C=C(/C)C(=O)NC2=CC(=O)C(NC(O)CN(C)C)=C(C[C@@H](C)C[C@H](OC)[C@H](O)[C@@H](C)/C=C(\C)[C@@H]1OC(N)=O)C2=O (some centres not stated) | 9.04 min | metabolite_detected | metabolite_detected | metabolite_detected | metabolite_detected | metabolite_detected | metabolite_detected | metabolite_detected | metabolite_detected | –
7 | CO[C@H]1/C=C\C=C(/C)C(=O)NC2=CC(=O)C(NCCN(C)C)=C(C[C@@H](C)C[C@H](OC)[C@H](O)[C@@H](C)/C=C(\CO)[C@@H]1OC(N)=O)C2=O | 8.21 min | metabolite_detected | metabolite_detected | metabolite_detected | metabolite_detected | metabolite_detected | metabolite_detected | metabolite_detected | metabolite_detected | –
8 | COC1=C2C[C@@H](C)C[C@H](OC)[C@H](O)[C@@H](C)/C=C(\C)[C@H](OC(N)=O)[C@@H](OC)/C=C\C=C(/C)C(=O)NC(=CC1=O)C2=O [GELDANAMYCIN] | – | – | – | – | – | – | – | – | – | remaining at 2 h [15]: 73%; remaining at 5 min [16]: 75.3%; remaining at 5 min [17]: 75.3%; remaining at 2 h [18]: 46.6%
9 | CO[C@H]1C[C@H](C)CC2=C(NCCN(C)C)C(=O)C=C(NC(=O)/C(C)=C/C=C\[C@H](O)[C@@H](OC(N)=O)/C(C)=C/[C@H](C)[C@H]1O)C2=O | 7.13 min | metabolite_detected | metabolite_detected | metabolite_detected | metabolite_detected | metabolite_detected | metabolite_detected | metabolite_detected | metabolite_detected | Drug metabolism [19]: metabolite_not_detected
